Data: ChEMBL document CHEMBL3044709, “Antimicrobial furostanol saponins from the seeds of Capsicum annuum L. var. acuminatum” (2002)
In brackets after ≈: the same amount, converted by molar mass.

What was measured:
Type in all cases: functional
Escherichia coli [1] = experiment: Antimicrobial activity against Escherichia coli DSM 682 after 48 hr by agar dilution method; conditions: DSM 682, 48 h
Method in brief: (§1)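 Agar dilution on standard plate count agar: 0.5 mL of a 2-fold serial dilution of sample mixed into 9.5 mL medium, poured into Petri dishes, organism streaked on the surface. Incubated at 28 °C (36 and 48 h). MIC is the lowest tested concentration with no visible growth.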

Escherichia coli [2] = experiment: Antimicrobial activity against Escherichia coli ATCC 35346 after 48 hr by agar dilution method; conditions: ATCC 35346, 48 h; method in brief: as §1
Stutzerimonas stutzeri = experiment: Antimicrobial activity against Pseudomonas stutzeri ATCC 962 after 48 hr by agar dilution method; conditions: ATCC 962, 48 h; method in brief: as §1
Pseudomonas aeruginosa = experiment: Antimicrobial activity against Pseudomonas aeruginosa DSM 1117 after 48 hr by agar dilution method; conditions: DSM 1117, 48 h; method in brief: as §1
[3] = test system: Limosilactobacillus fermentum; experiment: Antimicrobial activity against Lactobacillus fermentum DSM 20052 after 48 hr by agar dilution method; conditions: DSM 20052, 48 h; method in brief: as §1
Lacticaseibacillus casei = experiment: Antimicrobial activity against Lactobacillus casei DSM 20011 after 48 hr by agar dilution method; conditions: DSM 20011, 48 h; method in brief: as §1
[4] = test system: Lactiplantibacillus plantarum; experiment: Antimicrobial activity against Lactobacillus plantarum DSM 20174 after 48 hr by agar dilution method; conditions: DSM 20174, 48 h; method in brief: as §1
[5] = test system: Lacticaseibacillus rhamnosus; experiment: Antimicrobial activity against Lactobacillus rhamnosus DSM 20021 after 48 hr by agar dilution method; conditions: DSM 20021, 48 h; method in brief: as §1
Bacillus cereus = experiment: Antimicrobial activity against Bacillus cereus DSM 345 after 48 hr by agar dilution method; conditions: DSM 345, 48 h; method in brief: as §1
Micrococcus luteus = experiment: Antimicrobial activity against Micrococcus luteus DSM 348 after 48 hr by agar dilution method; conditions: DSM 348, 48 h; method in brief: as §1
Staphylococcus aureus = experiment: Antimicrobial activity against Staphylococcus aureus subsp. aureus DSM 346 after 48 hr by agar dilution method; conditions: DSM 346, 48 h; method in brief: as §1
[6] = test system: Staphylococcus epidermidis; experiment: Antimicrobial activity against Staphylococcus epidermidis DSM 1798 after 48 hr by agar dilution method; conditions: DSM 1798, 48 h; method in brief: as §1
Bacillus licheniformis = experiment: Antimicrobial activity against Bacillus licheniformis DSM 13=ATCC 14580 after 48 hr by agar dilution method; conditions: DSM 13 = ATCC 14580, 48 h; method in brief: as §1
Aspergillus fumigatus = experiment: Antimicrobial activity against Aspergillus fumigatus ATCC 1028 after 48 hr by agar dilution method; conditions: ATCC 1028, 48 h
Method in brief: (§2)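 Fungi tested by agar dilution in malt agar. Serial 2-fold sample dilutions (0.5 mL) were mixed with 9.5 mL medium and plated, then streaked with the organism. Incubation at 28 °C for 36 and 48 h. MIC is the lowest tested concentration without growth.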

Bacillus subtilis = experiment: Antimicrobial activity against Bacillus subtilis DSM 345 after 48 hr by agar dilution method; conditions: DSM 345, 48 h; method in brief: as §1
Aspergillus flavus = experiment: Antimicrobial activity against Aspergillus flavus ATCC 11655 after 48 hr by agar dilution method; conditions: ATCC 11655, 48 h; method in brief: as §2
Aspergillus niger = experiment: Antimicrobial activity against Aspergillus niger ATCC 1040 after 48 hr by agar dilution method; conditions: ATCC 1040, 48 h; method in brief: as §2
Rhizopus arrhizus = experiment: Antimicrobial activity against Rhizopus oryzae ATCC 56536 after 48 hr by agar dilution method; conditions: ATCC 56536, 48 h; method in brief: as §2
Trichoderma viride = experiment: Antimicrobial activity against Hypocrea rufa ATCC 28020 after 48 hr by agar dilution method; conditions: ATCC 28020, 48 h; method in brief: as §2
Setophoma terrestris = experiment: Antimicrobial activity against Setophoma terrestris ATCC 11321 after 48 hr by agar dilution method; conditions: ATCC 11321, 48 h; method in brief: as §2
Penicillium expansum = experiment: Antimicrobial activity against Penicillium expansum ATCC 7861 after 48 hr by agar dilution method; conditions: ATCC 7861, 48 h; method in brief: as §2
[7] = test system: Hanseniaspora guilliermondii; experiment: Antimicrobial activity against Hanseniaspora guilliermondii CBS 465 after 48 hr by agar dilution method; conditions: CBS 465, 48 h
Method in brief: (§3)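 Yeast peptone dextrose agar plates, each holding a 2-fold serial dilution of sample (0.5 mL into 9.5 mL medium). Yeast streaked onto the plates and incubated at 28 °C, read at 36 and 48 h. MIC is the lowest concentration tested showing no growth.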

Hanseniaspora uvarum [8] = experiment: Antimicrobial activity against Hanseniaspora uvarum CBS 314 after 48 hr by agar dilution method; conditions: CBS 314, 48 h; method in brief: as §3
Hanseniaspora vineae = experiment: Antimicrobial activity against Hanseniaspora vineae CBS 2171 after 48 hr by agar dilution method; conditions: CBS 2171, 48 h; method in brief: as §3
Hanseniaspora osmophila = experiment: Antimicrobial activity against Hanseniaspora osmophila CBS 313 after 48 hr by agar dilution method; conditions: CBS 313, 48 h; method in brief: as §3
Hanseniaspora uvarum [9] = experiment: Antimicrobial activity against Hanseniaspora uvarum AP23 after 48 hr by agar dilution method; conditions: Distaam AP23, 48 h; method in brief: as §3
Candida albicans = experiment: Antimicrobial activity against Candida albicans CBS 562 after 48 hr by agar dilution method; conditions: CBS 562, 48 h; method in brief: as §3
[10] = test system: Schizosaccharomyces pombe; experiment: Antimicrobial activity against Schizosaccharomyces pombe Diproval 106 after 48 hr by agar dilution method; conditions: Diproval 106, 48 h; method in brief: as §3
Saccharomycodes ludwigii = experiment: Antimicrobial activity against Saccharomycodes ludwigii Diproval 120 after 48 hr by agar dilution method; conditions: Diproval 120, 48 h; method in brief: as §3
Saccharomyces cerevisiae [11] = experiment: Antimicrobial activity against Saccharomyces cerevisiae Diproval 9109 after 48 hr by agar dilution method; conditions: Diproval 9109, 48 h; method in brief: as §3
Saccharomyces cerevisiae [12] = experiment: Antimicrobial activity against Saccharomyces cerevisiae Diproval 7070 after 48 hr by agar dilution method; conditions: Diproval 7070, 48 h; method in brief: as §3
Saccharomyces cerevisiae [13] = experiment: Antimicrobial activity against Saccharomyces cerevisiae Diproval 8167 after 48 hr by agar dilution method; conditions: Diproval 8167, 48 h; method in brief: as §3
Saccharomyces cerevisiae [14] = experiment: Antimicrobial activity against Saccharomyces cerevisiae Diproval 2439 after 48 hr by agar dilution method; conditions: Diproval 2439, 48 h; method in brief: as §3
Saccharomyces cerevisiae [15] = experiment: Antimicrobial activity against Saccharomyces cerevisiae Diproval 6073 after 48 hr by agar dilution method; conditions: Diproval 6073, 48 h; method in brief: as §3
Saccharomyces cerevisiae [16] = experiment: Antimicrobial activity against Saccharomyces cerevisiae Diproval 404 after 48 hr by agar dilution method; conditions: Diproval 404, 48 h; method in brief: as §3
Enterococcus faecalis = experiment: Antimicrobial activity against Enterococcus faecalis DSM 2570 after 48 hr by agar dilution method; conditions: DSM 2570, 48 h; method in brief: as §1

COC1(CC[C@@H](C)CO[C@@H]2O[C@H](CO)[C@@H](O)[C@H](O)[C@H]2O)O[C@H]2C[C@H]3[C@@H]4CC[C@H]5C[C@@H](O[C@@H]6O[C@H](CO)[C@H](O[C@@H]7O[C@H](CO)[C@@H](O)[C@H](O[C@@H]8O[C@H](CO)[C@@H](O)[C@H](O)[C@H]8O)[C@H]7O[C@@H]7O[C@H](CO)[C@@H](O)[C@H](O[C@@H]8O[C@H](CO)[C@@H](O)[C@H](O)[C@H]8O)[C@H]7O)[C@H](O)[C@H]6O)CC[C@]5(C)[C@H]4CC[C@]3(C)[C@H]2[C@@H]1C (stereo partly specified) [22-O-METHYLCAPSICOSIDE G]
MIC (Escherichia coli [1]): 1000 µg/mL (≈ 703 µM)
MIC (Escherichia coli [2]): 1000 µg/mL (≈ 703 µM)
MIC (Stutzerimonas stutzeri): > 1000 µg/mL
MIC (Pseudomonas aeruginosa): > 1000 µg/mL
MIC [3]: 1000 µg/mL (≈ 703 µM)
MIC (Lacticaseibacillus casei): 1000 µg/mL (≈ 703 µM)
MIC [4]: 1000 µg/mL (≈ 703 µM)
MIC [5]: 1000 µg/mL (≈ 703 µM)
MIC (Bacillus cereus): 1000 µg/mL (≈ 703 µM)
MIC (Micrococcus luteus): > 1000 µg/mL
MIC (Staphylococcus aureus): > 1000 µg/mL
MIC [6]: > 1000 µg/mL
MIC (Bacillus licheniformis): > 1000 µg/mL
MIC (Aspergillus fumigatus): > 1000 µg/mL
MIC (Bacillus subtilis): > 1000 µg/mL
MIC (Aspergillus flavus): > 1000 µg/mL
MIC (Aspergillus niger): > 1000 µg/mL
MIC (Rhizopus arrhizus): 125 µg/mL (≈ 87.9 µM)
MIC (Trichoderma viride): 250 µg/mL (≈ 176 µM)
MIC (Setophoma terrestris): 250 µg/mL (≈ 176 µM)
MIC (Penicillium expansum): 500 µg/mL (≈ 352 µM)
MIC [7]: 12.5 µg/mL (≈ 8.79 µM)
MIC (Hanseniaspora uvarum [8]): 12.5 µg/mL (≈ 8.79 µM)
MIC (Hanseniaspora vineae): 12.5 µg/mL (≈ 8.79 µM)
MIC (Hanseniaspora osmophila): 25 µg/mL (≈ 17.6 µM)
MIC (Hanseniaspora uvarum [9]): 12.5 µg/mL (≈ 8.79 µM)
MIC (Candida albicans): 25 µg/mL (≈ 17.6 µM)
MIC [10]: 25 µg/mL (≈ 17.6 µM)
MIC (Saccharomycodes ludwigii): 12.5 µg/mL (≈ 8.79 µM)
MIC (Saccharomyces cerevisiae [11]): 25 µg/mL (≈ 17.6 µM)
MIC (Saccharomyces cerevisiae [12]): 25 µg/mL (≈ 17.6 µM)
MIC (Saccharomyces cerevisiae [13]): 25 µg/mL (≈ 17.6 µM)
MIC (Saccharomyces cerevisiae [14]): 25 µg/mL (≈ 17.6 µM)
MIC (Saccharomyces cerevisiae [15]): 25 µg/mL (≈ 17.6 µM)
MIC (Saccharomyces cerevisiae [16]): 25 µg/mL (≈ 17.6 µM)
MIC (Enterococcus faecalis): > 1000 µg/mL
